Source: PMC2897717 (Journal of cerebral blood flow and metabolism : official …, 2009)

Key:
[1] = Multiple-injection; format: in vivo, rhesus monkey (Macaca mulatta)
Outline: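 Three labeled/unlabeled radioligand injections were given i.v. in 0.9% NaCl within a session under 3 hours, with no decay correction. The model used K1, k2, fNDkon, koff and Bmax shared across injections, with molar arterial parent plasma as input and a blood-volume term. Levenberg–Marquardt fitting was run per ROI and across regions. Cerebellum was fitted as 1CM [K1,k2] or 2CM [K1,k2,Bmax] with fNDkon and koff fixed from other regions.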

[2] = tested on: dopamine D2/D3 receptors; assay: Multiple-injection; format: in vivo, rhesus monkey (Macaca mulatta)
[3] = baboon, MI experiments; ref Delforge et al, 1999; cited from earlier work
[4] = averaged across all brain regions

| SMILES | K1, mean [1, 4] [mL/cm^3/min] | k2, tissue-to-plasma efflux constant, mean [1, 4] [min⁻¹] | ND distribution volume (VND = K1/k2) ([1]; from mean K1 and k2) [mL/cm^3] | Estimated maximum receptor occupancy, injection 1 ([2]; experiment M1a, m1 2.0 nmol) [%] | Estimated maximum receptor occupancy, injection 2 ([2]; experiment M1a, m2 13.1 nmol) [%] | Estimated maximum receptor occupancy, injection 3 ([2]; experiment M1a, m3 100 nmol) [%] | Estimated maximum receptor occupancy, injection 1 ([2]; experiment M2a, m1 0.7 nmol) [%] | Estimated maximum receptor occupancy, injection 2 ([2]; experiment M2a, m2 10.6 nmol) [%] | VND [3] [mL/cm^3] |
| --- | --- | --- | --- | --- | --- | --- | --- | --- | --- |
| C=CCN1CCC[C@H]1CNC(=O)c1cc(CCCF)cc(OC)c1OC [^18F-fallypride, (S)-N-[(1-allyl-2-pyrrolidinyl)methyl]-5 (3-[18F]fluoropropyl) 2,3-dimethoxybenzamide] | 0.48 ± 0.15 | 0.54 ± 0.10 | 0.9 | 13 | 64 | 98 | 12 | 77 |  |
| CCN1CCCC1CNC(=O)c1cc([76Br])cc(OC)c1OC (stereo not drawn) [^76Br-FLB457] |  |  |  |  |  |  |  |  | 0.35 |
